The values below come from ChEMBL document CHEMBL5046221, “Identification of Pyrimidine-Based Lead Compounds for Understudied Kinases Implicated in Driving Neurodegeneration” (J Med Chem, 2022).

A value given as a limit tells only on which side of the number the result lay.

The target of data set [1] is T1, Serine/threonine-protein kinase 17A (Homo sapiens) (UniProt Q9UEE5).
T1 sequence (whole entry): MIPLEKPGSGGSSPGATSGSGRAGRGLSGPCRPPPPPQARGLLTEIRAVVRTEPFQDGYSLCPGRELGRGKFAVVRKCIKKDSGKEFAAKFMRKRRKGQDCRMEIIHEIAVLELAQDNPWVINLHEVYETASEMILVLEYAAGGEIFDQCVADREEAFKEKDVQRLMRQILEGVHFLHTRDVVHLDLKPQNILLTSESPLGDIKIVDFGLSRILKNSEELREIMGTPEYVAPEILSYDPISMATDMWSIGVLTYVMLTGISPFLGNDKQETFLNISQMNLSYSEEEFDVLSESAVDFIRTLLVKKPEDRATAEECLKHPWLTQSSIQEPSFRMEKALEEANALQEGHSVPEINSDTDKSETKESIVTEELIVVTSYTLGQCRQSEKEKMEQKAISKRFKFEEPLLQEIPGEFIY
Nature of the data set: Inhibition of full length recombinant human DRAK1 using KKLNRTLSFAEPG as substrate at 1 uM incubated for 40 mins in presence of [gamma-33P-ATP] by radiometric scintillation assay relative to control. Put shortly: (§1)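 Eurofins radiometric kinase assay with ATP at Km for each kinase. Compound was tested at a single 1 μM concentration in duplicate, and the result is reported as percent of control.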

The target in data set [2] is Serine/threonine-protein kinase SIK2 (Homo sapiens, UniProt Q9H0K1). Nature of the data set: Inhibition of recombinant human SIK2 (1 to 276 residues) using KKKVSRSGLYRSPSMPENLNRPR as substrate measured after 40 mins in presence of [gamma33P]ATP by radiometric scintillation counting method. An outline of the steps:
(§2)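 Eurofins radiometric kinase assay run at ATP equal to Km for each kinase. 9-point dose–response in duplicate gives the IC50.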

For data set [3], the target named is Bone morphogenetic protein receptor type-1B (Homo sapiens, UniProt O00238). As to the kind of experiment: Inhibition of recombinant human BMPR1B (148 to end residues) using casein as substrate incubated for 40 mins in presence of [gamma-33P-ATP] by radiometric scintillation assay. Put shortly:
(§3)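 Eurofins radiometric enzymatic assay with ATP at Km for each kinase. IC50 was derived from a 9-point dose–response curve run in duplicate.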

Data set [4] has as its target T2, MAP/microtubule affinity-regulating kinase 4 (Homo sapiens, UniProt Q96L34).
T2 sequence (Q96L34 whole entry): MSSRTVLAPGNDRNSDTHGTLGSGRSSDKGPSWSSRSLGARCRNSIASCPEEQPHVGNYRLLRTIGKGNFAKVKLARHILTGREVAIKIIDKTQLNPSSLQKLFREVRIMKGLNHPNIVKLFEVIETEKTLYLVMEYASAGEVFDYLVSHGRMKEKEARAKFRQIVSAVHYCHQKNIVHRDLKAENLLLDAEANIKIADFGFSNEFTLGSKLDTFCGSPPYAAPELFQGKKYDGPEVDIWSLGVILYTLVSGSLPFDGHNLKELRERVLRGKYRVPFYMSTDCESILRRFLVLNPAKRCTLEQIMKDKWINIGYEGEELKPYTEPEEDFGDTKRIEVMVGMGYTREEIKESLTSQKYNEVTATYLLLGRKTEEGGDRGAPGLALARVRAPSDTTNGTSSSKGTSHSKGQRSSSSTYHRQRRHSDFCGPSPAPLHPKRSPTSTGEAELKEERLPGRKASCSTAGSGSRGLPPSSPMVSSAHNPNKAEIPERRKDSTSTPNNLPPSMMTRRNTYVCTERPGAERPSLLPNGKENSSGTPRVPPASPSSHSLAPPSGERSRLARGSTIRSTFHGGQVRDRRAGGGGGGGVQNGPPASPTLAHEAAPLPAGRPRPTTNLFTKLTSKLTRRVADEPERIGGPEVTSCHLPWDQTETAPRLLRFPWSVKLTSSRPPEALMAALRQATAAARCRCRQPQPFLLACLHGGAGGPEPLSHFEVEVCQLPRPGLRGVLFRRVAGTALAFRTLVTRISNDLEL
Nature of the data set: Displacement of tracer K5 from NLuc fused MARK4 (unknown origin) expressed in HEK293 cells by NanoBRET assay. The format is cell-based. A general note: Bioluminescence resonance energy transfer reports proximity on the nanometre scale.

Data set [5] concerns the target MAP/microtubule affinity-regulating kinase 3 (Homo sapiens, UniProt P27448). Nature of the data set: Displacement of tracer K9 from NLuc fused MARK3 (unknown origin) expressed in HEK293 cells by NanoBRET assay. The format is cell-based.
Data set [6] can be described thus: Effective permeability in PBS at 7.4 incubated for 5 hrs by PAMPA analysis. The class given is ADME. To be noted: pH 7.4, 5 h. Put shortly:
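PAMPA: DMSO stocks were diluted in PBS pH 7.4 and placed in the donor compartment, with PBS pH 7.4 in the acceptor, for 5 h. Both compartments were quantified by CLND against a calibration curve, with background nitrogen correction. Effective permeability was calculated from donor and acceptor concentrations using measured rather than assumed solubility.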
On the technique in general: PAMPA measures passive passage across an artificial lipid membrane.

The target in data set [7] is Aurora kinase B (Homo sapiens) (UniProt Q96GD4). Nature of the data set: Inhibition of full length recombinant human AURKB using AKRRRLSSLRA as substrate at 1 uM incubated for 40 mins in presence of [gamma-33P-ATP] by radiometric scintillation assay relative to control. An outline of the steps: as §1
Chain of Aurora kinase B (Homo sapiens) (Q96GD4 whole entry): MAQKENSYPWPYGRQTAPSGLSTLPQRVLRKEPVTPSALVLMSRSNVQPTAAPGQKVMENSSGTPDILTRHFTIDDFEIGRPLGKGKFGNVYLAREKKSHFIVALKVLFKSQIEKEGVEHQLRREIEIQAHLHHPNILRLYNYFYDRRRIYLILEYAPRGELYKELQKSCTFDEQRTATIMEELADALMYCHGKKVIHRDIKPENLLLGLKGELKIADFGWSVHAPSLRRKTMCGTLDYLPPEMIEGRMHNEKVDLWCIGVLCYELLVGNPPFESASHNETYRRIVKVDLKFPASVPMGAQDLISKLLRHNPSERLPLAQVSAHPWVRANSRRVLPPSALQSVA
Data set [8] concerns the target Serine/threonine-protein kinase PRP4 homolog (Homo sapiens, UniProt Q13523). As to the kind of experiment: Inhibition of recombinant human PRP4 (663 to end residues) using casein as substrate incubated for 120 mins in presence of [gamma-33P-ATP] by radiometric scintillation assay. Put shortly: as §3
Data set [9] in a line: Inhibition of human TTBK1 (1 to 479 residues) using Casein as substrate measured after 40 mins in presence of [gamma33P]ATP by scintillation counting method. An outline of the steps: as §2
In data set [10] the target is BMP-2-inducible protein kinase (Homo sapiens, UniProt Q9NSY1). As to the kind of experiment: Inhibition of 1recombinant human BMP2K using myelin basic protein as substrate incubated for 120 mins in presence of [gamma-33P-ATP] by radiometric scintillation assay.
Chain of BMP-2-inducible protein kinase (Q9NSY1 whole entry, looked up): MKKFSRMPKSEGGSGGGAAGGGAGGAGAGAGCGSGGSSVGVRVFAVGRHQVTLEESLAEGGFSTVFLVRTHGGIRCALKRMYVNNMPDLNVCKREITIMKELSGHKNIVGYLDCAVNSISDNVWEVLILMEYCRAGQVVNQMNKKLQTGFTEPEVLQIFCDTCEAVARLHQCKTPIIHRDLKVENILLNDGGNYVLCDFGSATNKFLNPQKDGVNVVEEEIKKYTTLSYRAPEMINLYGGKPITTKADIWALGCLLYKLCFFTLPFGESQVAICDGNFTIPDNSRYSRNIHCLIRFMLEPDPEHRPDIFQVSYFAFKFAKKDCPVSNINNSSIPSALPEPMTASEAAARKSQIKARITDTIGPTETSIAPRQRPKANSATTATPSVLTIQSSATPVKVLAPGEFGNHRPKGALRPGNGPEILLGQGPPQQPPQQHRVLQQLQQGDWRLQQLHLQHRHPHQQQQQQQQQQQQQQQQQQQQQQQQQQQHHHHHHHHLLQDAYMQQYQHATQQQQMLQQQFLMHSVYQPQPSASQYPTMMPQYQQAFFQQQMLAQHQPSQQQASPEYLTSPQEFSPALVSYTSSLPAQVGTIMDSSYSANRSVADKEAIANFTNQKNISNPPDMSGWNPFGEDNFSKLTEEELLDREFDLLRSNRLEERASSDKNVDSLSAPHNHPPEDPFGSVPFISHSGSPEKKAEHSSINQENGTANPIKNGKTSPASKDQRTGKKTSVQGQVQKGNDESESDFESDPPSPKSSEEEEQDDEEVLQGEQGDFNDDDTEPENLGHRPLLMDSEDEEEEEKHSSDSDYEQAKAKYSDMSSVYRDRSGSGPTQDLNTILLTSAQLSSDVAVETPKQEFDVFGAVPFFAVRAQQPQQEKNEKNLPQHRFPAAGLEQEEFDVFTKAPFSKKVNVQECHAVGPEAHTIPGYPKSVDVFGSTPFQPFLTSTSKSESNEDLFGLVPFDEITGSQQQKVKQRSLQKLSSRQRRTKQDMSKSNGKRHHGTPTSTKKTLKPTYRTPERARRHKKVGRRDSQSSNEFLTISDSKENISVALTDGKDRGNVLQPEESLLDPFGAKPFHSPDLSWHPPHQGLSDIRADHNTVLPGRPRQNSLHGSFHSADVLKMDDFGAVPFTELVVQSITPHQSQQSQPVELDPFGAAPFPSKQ

In general, IC50 refers to the concentration that gives 50% inhibition.

Chain of MAP/microtubule affinity-regulating kinase 3 (P27448 whole entry, the tested form may be a part): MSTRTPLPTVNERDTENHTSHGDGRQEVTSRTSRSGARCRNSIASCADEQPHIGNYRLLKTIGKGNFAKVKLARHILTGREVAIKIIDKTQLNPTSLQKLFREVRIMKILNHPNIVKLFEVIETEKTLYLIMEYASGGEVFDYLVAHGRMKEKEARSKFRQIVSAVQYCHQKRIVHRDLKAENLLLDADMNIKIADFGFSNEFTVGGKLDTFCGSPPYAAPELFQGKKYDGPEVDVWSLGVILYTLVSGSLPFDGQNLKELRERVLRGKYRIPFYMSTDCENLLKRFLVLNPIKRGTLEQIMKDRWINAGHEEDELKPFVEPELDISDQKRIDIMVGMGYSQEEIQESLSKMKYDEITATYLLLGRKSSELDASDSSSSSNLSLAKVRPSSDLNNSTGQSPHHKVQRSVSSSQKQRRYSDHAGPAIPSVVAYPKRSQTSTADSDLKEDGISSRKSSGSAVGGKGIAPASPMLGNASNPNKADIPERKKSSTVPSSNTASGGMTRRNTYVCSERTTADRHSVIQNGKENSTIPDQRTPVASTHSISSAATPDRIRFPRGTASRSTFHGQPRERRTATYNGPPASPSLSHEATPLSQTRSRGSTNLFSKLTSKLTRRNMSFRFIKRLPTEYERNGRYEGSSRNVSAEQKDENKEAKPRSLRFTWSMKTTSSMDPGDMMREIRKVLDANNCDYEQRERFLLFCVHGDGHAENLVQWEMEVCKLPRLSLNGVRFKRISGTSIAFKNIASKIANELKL
Chain of Serine/threonine-protein kinase PRP4 homolog (Q13523 whole entry, the tested form may be a part): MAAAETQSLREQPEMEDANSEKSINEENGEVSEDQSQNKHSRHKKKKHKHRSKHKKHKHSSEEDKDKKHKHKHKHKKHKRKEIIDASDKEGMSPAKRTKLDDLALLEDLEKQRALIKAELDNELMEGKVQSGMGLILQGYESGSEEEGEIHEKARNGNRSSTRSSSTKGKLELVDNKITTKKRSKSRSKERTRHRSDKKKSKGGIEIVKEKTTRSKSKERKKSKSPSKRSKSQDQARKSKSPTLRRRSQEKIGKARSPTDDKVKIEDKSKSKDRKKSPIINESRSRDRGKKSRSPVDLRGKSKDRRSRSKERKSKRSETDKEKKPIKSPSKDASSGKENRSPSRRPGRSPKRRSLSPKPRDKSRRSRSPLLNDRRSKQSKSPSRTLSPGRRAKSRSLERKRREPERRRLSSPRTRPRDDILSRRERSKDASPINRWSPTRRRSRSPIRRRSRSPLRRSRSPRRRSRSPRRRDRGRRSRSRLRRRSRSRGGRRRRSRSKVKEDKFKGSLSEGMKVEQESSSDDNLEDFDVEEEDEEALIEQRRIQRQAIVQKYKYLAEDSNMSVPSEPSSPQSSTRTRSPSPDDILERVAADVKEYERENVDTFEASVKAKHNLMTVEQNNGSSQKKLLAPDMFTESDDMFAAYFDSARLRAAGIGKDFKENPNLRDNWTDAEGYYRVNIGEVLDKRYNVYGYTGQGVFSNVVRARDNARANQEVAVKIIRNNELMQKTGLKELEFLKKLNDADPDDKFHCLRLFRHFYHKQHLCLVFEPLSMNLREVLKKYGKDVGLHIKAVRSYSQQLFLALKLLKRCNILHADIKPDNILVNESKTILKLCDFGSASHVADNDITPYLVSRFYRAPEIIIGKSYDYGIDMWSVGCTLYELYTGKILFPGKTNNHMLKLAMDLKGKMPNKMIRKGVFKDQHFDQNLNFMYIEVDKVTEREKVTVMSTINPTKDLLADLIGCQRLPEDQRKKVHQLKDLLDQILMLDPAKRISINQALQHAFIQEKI
Chain of Serine/threonine-protein kinase SIK2 (Q9H0K1 whole entry, the tested form may be a part): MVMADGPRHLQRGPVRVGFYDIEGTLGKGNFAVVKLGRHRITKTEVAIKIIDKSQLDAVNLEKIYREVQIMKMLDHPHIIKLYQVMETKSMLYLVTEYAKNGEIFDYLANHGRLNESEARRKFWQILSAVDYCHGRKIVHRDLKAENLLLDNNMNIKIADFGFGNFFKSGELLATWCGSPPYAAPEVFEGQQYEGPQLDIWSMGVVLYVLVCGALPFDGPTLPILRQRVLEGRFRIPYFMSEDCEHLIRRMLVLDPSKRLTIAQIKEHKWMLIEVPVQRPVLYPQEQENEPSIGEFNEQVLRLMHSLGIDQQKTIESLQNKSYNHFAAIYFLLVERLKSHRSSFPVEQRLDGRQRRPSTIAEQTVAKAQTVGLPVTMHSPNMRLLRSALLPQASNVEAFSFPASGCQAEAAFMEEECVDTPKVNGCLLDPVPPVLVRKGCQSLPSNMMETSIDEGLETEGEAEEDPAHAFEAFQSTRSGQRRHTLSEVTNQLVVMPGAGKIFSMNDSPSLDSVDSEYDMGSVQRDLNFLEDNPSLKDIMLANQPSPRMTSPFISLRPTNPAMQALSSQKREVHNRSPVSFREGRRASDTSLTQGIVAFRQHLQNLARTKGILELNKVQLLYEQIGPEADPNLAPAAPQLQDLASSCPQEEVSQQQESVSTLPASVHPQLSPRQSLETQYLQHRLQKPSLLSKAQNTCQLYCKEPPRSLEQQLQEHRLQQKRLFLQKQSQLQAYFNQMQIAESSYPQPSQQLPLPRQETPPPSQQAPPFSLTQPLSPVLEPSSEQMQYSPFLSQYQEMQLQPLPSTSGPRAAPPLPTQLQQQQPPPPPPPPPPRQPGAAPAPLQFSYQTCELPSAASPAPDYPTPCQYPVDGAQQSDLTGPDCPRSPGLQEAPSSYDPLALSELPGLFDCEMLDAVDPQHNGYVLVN
Chain of Bone morphogenetic protein receptor type-1B (O00238 whole entry): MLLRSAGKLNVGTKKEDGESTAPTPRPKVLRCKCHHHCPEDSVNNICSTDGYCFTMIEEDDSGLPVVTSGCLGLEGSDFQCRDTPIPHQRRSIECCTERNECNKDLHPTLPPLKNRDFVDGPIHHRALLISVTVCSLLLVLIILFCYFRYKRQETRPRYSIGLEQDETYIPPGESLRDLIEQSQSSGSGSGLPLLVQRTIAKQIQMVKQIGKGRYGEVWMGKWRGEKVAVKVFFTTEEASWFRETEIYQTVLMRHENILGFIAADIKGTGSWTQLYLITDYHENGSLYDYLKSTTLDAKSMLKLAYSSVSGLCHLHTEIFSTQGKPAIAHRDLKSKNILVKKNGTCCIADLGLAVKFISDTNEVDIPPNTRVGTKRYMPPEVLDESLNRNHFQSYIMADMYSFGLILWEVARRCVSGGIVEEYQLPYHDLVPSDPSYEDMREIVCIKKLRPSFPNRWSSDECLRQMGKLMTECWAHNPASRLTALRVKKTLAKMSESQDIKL

For the compound `c1cc(CN2CCOCC2)cc(Nc2nccc(NCCc3cnc[nH]3)n2)c1`, the % control was 78% in [1] and 5% in data set [7]. The IC50 in [2] was 0.185 µM; in data set [3], 9.03 µM; in data set [4], greater than 10 µM; in [5], greater than 10 µM. Also, the Peff in data set [6] was 1.66 10^-7 cm/s.
For the compound `NS(=O)(=O)c1ccc(CNc2nc(Nc3cccc(CN4CCOCC4)c3)ncc2Br)cc1`, the IC50 in data set [8] was greater than 10 µM; in data set [9] it was 0.066 µM; in data set [4], greater than 10 µM; in data set [5], greater than 10 µM. Also, the Peff entry in data set [6] (BLD = below limit of detection) is “Bld”. Also, the % control in data set [7] amounted to 7%.
Regarding `NS(=O)(=O)c1ccc(CNc2nc(Nc3cccc(CN4CCOCC4)c3)ncc2C2CC2)cc1`, the values for the IC50 in data set [9], in data set [4] and in data set [5] were 0.187 µM, greater than 10 µM and greater than 10 µM, respectively. The Peff in data set [6] is on record as 7.09 10^-7 cm/s. In [7], the % control amounted to 51%.
Turning to `NS(=O)(=O)c1ccc(CNc2nc(Nc3cccc(NC(=O)N4CCCC4)c3)ncc2Br)cc1`, the IC50 was 0.192 µM in data set [9], 0.488 µM in [10], greater than 10 µM in data set [4] and greater than 10 µM in data set [5]. The Peff result in data set [6] (BLD = below limit of detection) is given as “Bld”. Moreover, the % control in data set [7] worked out at 6%.
